Laboratory results from ChEMBL document CHEMBL2062469, “1-(2-Mercaptobenzenesulfonyl)-3-hydroxyguanidines--novel potent antiproliferatives, synthesis and in vitro biological activity” (2012).

Assays:
Type in all cases: functional
CCRF-CEM = assay: Cytostatic activity against human CCRF-CEM cells
How it was run: (§1)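 NCI-60 human tumor cell line screen run by the US National Cancer Institute under the NIH Developmental Therapeutics Program protocol. A single-dose prescreen at 10 µM came first. Selected compounds then went into the 5-dose assay. Cytostatic activity is reported as GI50 (µM).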

HL-60(TB) = assay: Cytostatic activity against human HL-60(TB) cells
How it was run: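 NCI-60 panel screen run per the NIH Developmental Therapeutics Program protocol. Agents first went through a one-dose test at 10 µM. Selected compounds were then run in a 5-dose assay, from which GI50 and TGI values were derived.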

K562 = assay: Cytostatic activity against human K562 cells; how it was run: as §1
MOLT-4 = assay: Cytostatic activity against human MOLT4 cells; how it was run: as §1
[1] = Cytostatic activity against human […] cells; how it was run: as §1
SR = assay: Cytostatic activity against human SR cells
How it was run: (§2)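 Human tumour cell lines from the NCI-60 panel, tested at the US National Cancer Institute under the NIH Developmental Therapeutics Program protocol. A single-dose prescreen at 10 µM came first. Selected compounds then went to a 5-dose assay, which gave GI50 and TGI values in µM.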

A549 = assay: Cytostatic activity against human A549/ATCC cells; how it was run: as §1
EKVX = assay: Cytostatic activity against human EKVX cells; how it was run: as §1
HOP-62 = assay: Cytostatic activity against human HOP62 cells; how it was run: as §1
HOP-92 = assay: Cytostatic activity against human HOP92 cells; how it was run: as §1
NCI-H226 = assay: Cytostatic activity against human NCI-H226 cells; how it was run: as §1
NCI-H23 = assay: Cytostatic activity against human NCI-H23 cells; how it was run: as §1
NCI-H322M = assay: Cytostatic activity against human NCI-H322M cells; how it was run: as §1
NCI-H460 = assay: Cytostatic activity against human NCI-H460 cells; how it was run: as §1
NCI-H522 = assay: Cytostatic activity against human NCI-H522 cells; how it was run: as §1
COLO 205 = assay: Cytostatic activity against human COLO205 cells; how it was run: as §1
HCC 2998 = assay: Cytostatic activity against human HCC2998 cells; how it was run: as §1
HCT-116 = assay: Cytostatic activity against human HCT116 cells; how it was run: as §1
HCT-15 = assay: Cytostatic activity against human HCT15 cells; how it was run: as §1
HT-29 = assay: Cytostatic activity against human HT-29 cells; how it was run: as §1
KM12 = assay: Cytostatic activity against human KM12 cells; how it was run: as §1
SW-620 = assay: Cytostatic activity against human SW620 cells; how it was run: as §2
SF-268 = assay: Cytostatic activity against human SF268 cells; how it was run: as §1
SF-295 = assay: Cytostatic activity against human SF295 cells; how it was run: as §1
SF-539 = assay: Cytostatic activity against human SF539 cells; how it was run: as §1
SNB-19 = assay: Cytostatic activity against human SNB19 cells; how it was run: as §1
SNB-75 = assay: Cytostatic activity against human SNB75 cells; how it was run: as §2
U-251 = assay: Cytostatic activity against human U251 cells; how it was run: as §2
LOX IMVI = assay: Cytostatic activity against human LOXIMVI cells; how it was run: as §1
Malme-3M = assay: Cytostatic activity against human MALME-3M cells; how it was run: as §1
M14 = assay: Cytostatic activity against human M14 cells; how it was run: as §1
MDA-MB-435 = assay: Cytostatic activity against human MDA-MB-435 cells; how it was run: as §1
SK-MEL-2 = assay: Cytostatic activity against human SK-MEL-2 cells; how it was run: as §1
SK-MEL-28 = assay: Cytostatic activity against human SK-MEL-28 cells; how it was run: as §1
SK-MEL-5 = assay: Cytostatic activity against human SK-MEL-5 cells; how it was run: as §1
UACC-257 = assay: Cytostatic activity against human UACC257 cells; how it was run: as §2
UACC-62 = assay: Cytostatic activity against human UACC62 cells; how it was run: as §2
IGROV-1 = assay: Cytostatic activity against human IGROV1 cells; how it was run: as §1
OVCAR-3 = assay: Cytostatic activity against human OVCAR3 cells; how it was run: as §1
OVCAR-4 = assay: Cytostatic activity against human OVCAR4 cells; how it was run: as §1
OVCAR-5 = assay: Cytostatic activity against human OVCAR5 cells; how it was run: as §1
OVCAR-8 = assay: Cytostatic activity against human OVCAR8 cells; how it was run: as §1
NCI/ADR-RES = assay: Cytostatic activity against human NCI-ADR-RES cells; how it was run: as §1
A498 = assay: Cytostatic activity against human A498 cells; how it was run: as §1
ACHN = assay: Cytostatic activity against human ACHN cells; how it was run: as §1
CAKI-1 = assay: Cytostatic activity against human Caki1 cells; how it was run: as §1
RXF 393 = assay: Cytostatic activity against human RXF393 cells; how it was run: as §1
SN12C = assay: Cytostatic activity against human SN12C cells; how it was run: as §1
TK-10 = assay: Cytostatic activity against human TK10 cells; how it was run: as §2
UO-31 = assay: Cytostatic activity against human UO31 cells; how it was run: as §2
PC-3 = assay: Cytostatic activity against human PC3 cells; how it was run: as §1
DU-145 = assay: Cytostatic activity against human DU145 cells; how it was run: as §1
MCF7 = assay: Cytostatic activity against human MCF7 cells; how it was run: as §1
MDA-MB-231 = assay: Cytostatic activity against human MDA-MB-231/ATCC cells; how it was run: as §1
Hs-578T = assay: Cytostatic activity against human Hs 578T cells; how it was run: as §1
T47D = assay: Cytostatic activity against human T47D cells; how it was run: as §2
MDA-MB-468 = assay: Cytostatic activity against human MDA-MB-468 cells; how it was run: as §1

## N=C(NO)NS(=O)(=O)c1cc(-c2nnc(-c3ccc(Cl)cc3)s2)c(Cl)cc1SCc1ccccc1
CCRF-CEM
  GI50: 840 nM
  TGI: 3830 nM
HL-60(TB)
  GI50: 1780 nM
  TGI: 4530 nM
K562
  GI50: 2230 nM
  TGI: 6310 nM
MOLT-4
  GI50: 1250 nM
  TGI: 3570 nM
[1]
  GI50: 1740 nM
  TGI: 4340 nM
SR
  GI50: 1450 nM
  TGI: 4200 nM
A549
  GI50: 2250 nM
  TGI: 5640 nM
EKVX
  GI50: 1990 nM
  TGI: 4120 nM
HOP-62
  GI50: 2050 nM
  TGI: 3980 nM
HOP-92
  GI50: 2760 nM
  TGI: 7420 nM
NCI-H226
  GI50: 2070 nM
  TGI: 4050 nM
NCI-H23
  GI50: 1700 nM
  TGI: 3730 nM
NCI-H322M
  GI50: 1930 nM
  TGI: 3990 nM
NCI-H460
  GI50: 1730 nM
  TGI: 3490 nM
NCI-H522
  GI50: 1670 nM
  TGI: 3410 nM
COLO 205
  GI50: 1890 nM
  TGI: 3740 nM
HCC 2998
  GI50: 1810 nM
  TGI: 3420 nM
HCT-116
  GI50: 1560 nM
  TGI: 3110 nM
HCT-15
  GI50: 1570 nM
  TGI: 3170 nM
HT-29
  GI50: 1670 nM
  TGI: 3130 nM
KM12
  GI50: 1750 nM
  TGI: 3330 nM
SW-620
  GI50: 1470 nM
  TGI: 3070 nM
SF-268
  GI50: 1900 nM
  TGI: 4210 nM
SF-295
  GI50: 2210 nM
  TGI: 4650 nM
SF-539
  GI50: 1970 nM
  TGI: 3900 nM
SNB-19
  GI50: 1740 nM
  TGI: 3420 nM
SNB-75
  GI50: 1490 nM
  TGI: 3180 nM
U-251
  GI50: 1540 nM
  TGI: 3090 nM
LOX IMVI
  GI50: 1680 nM
  TGI: 3470 nM
Malme-3M
  GI50: 1960 nM
  TGI: 4030 nM
M14
  GI50: 1680 nM
  TGI: 3200 nM
MDA-MB-435
  GI50: 2110 nM
  TGI: 4170 nM
SK-MEL-2
  GI50: 1750 nM
  TGI: 3500 nM
SK-MEL-28
  GI50: 1910 nM
  TGI: 3470 nM
SK-MEL-5
  GI50: 1580 nM
  TGI: 3050 nM
UACC-257
  GI50: 2100 nM
  TGI: 4050 nM
UACC-62
  GI50: 2020 nM
  TGI: 3760 nM
IGROV-1
  GI50: 2570 nM
  TGI: 5380 nM
OVCAR-3
  GI50: 1670 nM
  TGI: 3120 nM
OVCAR-4
  GI50: 1650 nM
  TGI: 4010 nM
OVCAR-5
  GI50: 1600 nM
  TGI: 3020 nM
OVCAR-8
  GI50: 2030 nM
  TGI: 4300 nM
NCI/ADR-RES
  GI50: 7390 nM
A498
  GI50: 1750 nM
  TGI: 5550 nM
ACHN
  GI50: 1710 nM
  TGI: 3150 nM
CAKI-1
  GI50: 2270 nM
  TGI: 4670 nM
RXF 393
  GI50: 1660 nM
  TGI: 3040 nM
SN12C
  GI50: 1670 nM
  TGI: 3200 nM
TK-10
  GI50: 1870 nM
  TGI: 3430 nM
UO-31
  GI50: 1990 nM
  TGI: 4680 nM
PC-3
  GI50: 1740 nM
  TGI: 3270 nM
DU-145
  GI50: 1730 nM
  TGI: 3100 nM
MCF7
  GI50: 1570 nM
  TGI: 3030 nM
MDA-MB-231
  GI50: 2070 nM
  TGI: 4790 nM
Hs-578T
  GI50: 2510 nM
  TGI: 7260 nM
T47D
  GI50: 2070 nM
  TGI: 4810 nM
MDA-MB-468
  GI50: 1520 nM
  TGI: 2850 nM
